Experimental data reported in ChEMBL document CHEMBL2176891, “Structural investigation of anti-Trypanosoma cruzi 2-iminothiazolidin-4-ones allows the identification of agents with efficacy in infected mice” (J Med Chem, 2012).
Calls of active or inactive are those of the source. The calls are words filed in the database; no cut-off is given here.

Experiments:
Trypanosoma cruzi [1] = test: Antitrypanosomal activity against trypomastigotes of Trypanosoma cruzi Y infected in LLC-MK2 cells assessed as parasite motility after 24 hrs; type: functional, organism-based; conditions: LLC-MK2, 24 h
How it was run: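 Y strain bloodstream trypomastigotes taken from LLC-MK2 culture supernatant, 4 × 10⁵ cells/well. Five compound concentrations (DMSO), triplicate, 24 h at 37 °C, 5% CO₂. Viable parasites judged by motility in a Neubauer chamber. Inhibition calculated relative to untreated culture; IC50 by nonlinear regression.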

[2] = Cytotoxicity against BALB/c mouse splenocytes assessed as highest nontoxic concentration by measuring [3H]-thymidine incorporation after 24 hrs by beta-radiation counting; type: cell-based, Splenocyte; conditions: mouse, splenocytes, read-out: Activity
How it was run: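 BALB/c splenocytes, 5 × 10⁶ cells/well in RPMI-1640 with 10% FBS. Compound in DMSO at 1.0, 10 and 100 μg/mL or more, triplicate; untreated and saponin controls. 24 h at 37 °C, 5% CO₂. 1.0 μCi ³H-thymidine added, incorporation read by β-counting as % of untreated. Highest nontoxic concentration estimated.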

Trypanosoma cruzi [3] = test: Antitrypanosomal activity against epimastigotes of Trypanosoma cruzi Y in axenic culture assessed as parasite motility after 11 days; conditions: 264 h
[4] = biological target: Cruzipain (Trypanosoma cruzi) (UniProt P25779); test: Inhibition of Trypanosoma cruzi recombinant cruzain using Z-FR-AMC as substrate at 20 uM preincubated for 10 mins before substrate addition
Procathepsin L [5] = biological target: T1, Procathepsin L (Homo sapiens, UniProt P07711); test: Inhibition of recombinant cathepsin L using ZFR-pNA as substrate at 100 uM preincubated for 45 mins
How it was run: (§1)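 Recombinant cathepsin L or S activated with 1 mM DTT in 0.1 M acetate pH 5.5. Preincubated 45 min at room temperature with compound in phosphate buffer with 0.1% BSA, 1 mM EDTA and 0.001% Tween. Z-FR-pNA added, reaction 5 min; final 30 nM enzyme and 5.0 μM substrate. Triplicate runs; IC50 from at least seven concentrations.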
Target sequence in this assay (P07711 114-333 limits assumed): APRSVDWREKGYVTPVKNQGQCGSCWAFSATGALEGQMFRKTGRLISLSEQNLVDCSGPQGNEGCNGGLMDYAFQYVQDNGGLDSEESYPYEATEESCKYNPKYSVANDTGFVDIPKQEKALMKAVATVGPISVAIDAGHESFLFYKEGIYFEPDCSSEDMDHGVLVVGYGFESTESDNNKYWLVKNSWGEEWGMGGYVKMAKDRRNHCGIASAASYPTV

Trypanosoma cruzi [6] = test: Inhibition of trypomastigotes of Trypanosoma cruzi Y invasion to mouse peritoneal macrophages at 50 uM […]; type: functional, organism-based
Cruzipain = Cruzipain (Trypanosoma cruzi, UniProt P25779); test: Inhibition of Trypanosoma cruzi recombinant cruzain using Z-FR-AMC as substrate preincubated for 10 mins before substrate addition
How it was run: (§2)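 Recombinant cruzain preincubated 10 min at room temperature with compound (DMSO) in phosphate buffer containing EDTA, 100 mM NaCl and DTT. Z-FR-AMC then added; final 0.5 nM enzyme and 2 μM substrate. Fluorescence read at 1, 5 and 10 min; % inhibition versus no-inhibitor control. Single-point values are triplicate means; IC50 by nonlinear regression from multiple concentrations. Some runs used 0.01% Triton X-100.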

Cathepsin S = Cathepsin S (Homo sapiens, UniProt P25774); test: Inhibition of recombinant cathepsin S using ZFR-pNA as substrate preincubated for 45 mins; how it was run: as §1
Trypanosoma cruzi [7] = test: Antitrypanosomal activity against trypomastigotes of Trypanosoma cruzi Y infected in mouse peritoneal macrophages assessed as reduction of intracellular parasite level at 10 uM after 4 days; type: functional, organism-based
How it was run: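 Peritoneal exudate macrophages, 2 × 10⁵/well on coverslips, infected with Y strain trypomastigotes at 10 parasites per macrophage for 2 h, then washed. Compound in DMSO added for 6 h, medium replaced, culture continued 4 days. After methanol fixation and Giemsa staining, 100 cells per slide counted for % infected macrophages and amastigotes per cell. IC50 based on % infected cells versus untreated.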

Procathepsin L [8] = biological target: T1, Procathepsin L; test: Inhibition of recombinant cathepsin L using ZFR-pNA as substrate preincubated for 45 mins; how it was run: as §1
Target sequence in this assay (P07711 whole entry): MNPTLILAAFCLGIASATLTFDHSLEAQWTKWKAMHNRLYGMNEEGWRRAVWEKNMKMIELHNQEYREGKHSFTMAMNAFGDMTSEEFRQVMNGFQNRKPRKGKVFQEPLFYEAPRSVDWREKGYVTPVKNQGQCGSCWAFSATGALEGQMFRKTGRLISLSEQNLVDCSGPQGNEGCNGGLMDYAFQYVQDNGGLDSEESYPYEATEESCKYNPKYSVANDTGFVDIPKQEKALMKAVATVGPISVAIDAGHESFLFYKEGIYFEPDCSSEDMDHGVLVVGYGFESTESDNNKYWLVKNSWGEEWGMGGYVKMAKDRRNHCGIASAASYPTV

[9] = biological target: Cruzipain (Trypanosoma cruzi) (UniProt P25779); test: Inhibition of Trypanosoma cruzi recombinant cruzain using Z-FR-AMC as substrate at 20 uM preincubated for 10 mins before substrate addition in presence of 0.01% of Triton X-100; how it was run: as §2
[10] = Solubility of the compound in 0.1 M sodium acetate pH 5.5; type: physicochemical; conditions: buffer
[11] = biological target: Cruzipain (Trypanosoma cruzi) (UniProt P25779); test: Inhibition of Trypanosoma cruzi recombinant cruzain using Z-FR-AMC as substrate at 100 uM preincubated for 10 mins before substrate addition; how it was run: as §2

Cruzipain (Trypanosoma cruzi), sequence (P25779 123-467 limits assumed): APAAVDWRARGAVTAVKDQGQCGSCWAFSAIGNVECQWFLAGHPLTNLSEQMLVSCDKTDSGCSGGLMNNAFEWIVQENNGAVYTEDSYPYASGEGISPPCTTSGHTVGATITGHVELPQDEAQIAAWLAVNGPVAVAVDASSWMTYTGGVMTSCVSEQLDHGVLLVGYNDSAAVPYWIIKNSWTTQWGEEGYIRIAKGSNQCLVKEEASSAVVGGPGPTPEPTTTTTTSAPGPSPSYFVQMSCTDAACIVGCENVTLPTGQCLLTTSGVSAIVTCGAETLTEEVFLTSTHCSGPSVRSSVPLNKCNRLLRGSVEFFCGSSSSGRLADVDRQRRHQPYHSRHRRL
Cruzipain, sequence (P25779 whole entry): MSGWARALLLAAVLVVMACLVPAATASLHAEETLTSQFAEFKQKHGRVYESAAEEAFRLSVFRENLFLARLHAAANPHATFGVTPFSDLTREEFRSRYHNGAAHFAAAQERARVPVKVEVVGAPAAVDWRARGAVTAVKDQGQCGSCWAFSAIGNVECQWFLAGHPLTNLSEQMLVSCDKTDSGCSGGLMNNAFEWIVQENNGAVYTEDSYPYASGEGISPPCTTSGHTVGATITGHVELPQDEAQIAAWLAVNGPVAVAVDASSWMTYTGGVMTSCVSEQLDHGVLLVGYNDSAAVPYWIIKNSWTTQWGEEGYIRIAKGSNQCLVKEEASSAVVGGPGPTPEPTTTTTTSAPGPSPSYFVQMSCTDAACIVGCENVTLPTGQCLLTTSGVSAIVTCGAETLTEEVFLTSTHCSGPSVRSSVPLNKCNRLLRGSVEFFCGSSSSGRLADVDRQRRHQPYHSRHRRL
Cathepsin S, sequence (P25774 whole entry): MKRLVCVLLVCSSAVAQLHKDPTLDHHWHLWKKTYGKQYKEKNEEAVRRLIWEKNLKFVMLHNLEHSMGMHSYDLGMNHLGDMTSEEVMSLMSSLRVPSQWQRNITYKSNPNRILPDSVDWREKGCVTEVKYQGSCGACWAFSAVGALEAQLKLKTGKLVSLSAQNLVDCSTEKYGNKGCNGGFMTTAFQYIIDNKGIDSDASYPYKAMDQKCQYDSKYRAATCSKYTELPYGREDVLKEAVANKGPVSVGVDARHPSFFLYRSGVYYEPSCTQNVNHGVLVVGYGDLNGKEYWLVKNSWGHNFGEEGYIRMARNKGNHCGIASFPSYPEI

Row | Structure (SMILES) | IC50 (Trypanosoma cruzi [1]) | IC50 (Trypanosoma cruzi [3]) | inhibition [4] | MNTC at 24 h [2] | other results
1 | C/C(COc1ccccc1)=N\Nc1nc(-c2ccc(F)cc2)cs1 | 11.5 µM | 41.3 µM | inactive | > 100 µg/mL | –
2 | C[C@@H]1[C@H](O)[C@@H](C)/C=C/C=C/C=C/C=C/C=C/C=C/C=C/[C@H](O[C@@H]2O[C@H](C)[C@@H](O)[C@H](N)[C@@H]2O)C[C@@H]2O[C@](O)(C[C@@H](O)C[C@@H](O)[C@H](O)CC[C@@H](O)C[C@@H](O)CC(=O)O[C@H]1C)C[C@H](O)[C@H]2C(=O)O | – | – | – | – | inhibition (Trypanosoma cruzi [6]): Active
3 | C/C(COc1ccccc1)=N\Nc1nc(-c2ccc(C(C)(C)C)cc2)cs1 | – | – | inactive | 50 µg/mL | –
4 | C/C(COc1ccccc1)=N\Nc1nc(-c2ccc(Br)cc2)cs1 | – | 49.8 µM | 25% | 100 µg/mL | –
5 | CCC1S/C(=N/N=C(\C)COc2ccccc2)NC1=S (racemic) | 31.5 µM | 26.1 µM | 48% | 25 µg/mL | IC50 (Cruzipain; read-out: IC50): 18.7 µM; inhibition (Procathepsin L [5]): 81%; IC50 (Procathepsin L [8]): 13.8 µM
6 | C/C(COc1ccccc1)=N\N=c1\scc(-c2ccccc2)n1C | 175 µM | 25.6 µM | inactive | 10 µg/mL | –
7 | CC1CS(=O)(=O)CCN1/N=C/c1ccc([N+](=O)[O-])o1 (stereo not drawn) [NIFURTIMOX] | 2.7 µM | 1.9 µM | – | 1 µg/mL | –
8 | C/C(COc1ccccc1)=N\N=C1\SC(C)C(=O)N1c1ccccc1 (racemic) | 29 µM | 31.8 µM | 50% | 100 µg/mL | IC50 (Cruzipain; read-out: IC50): 10.8 µM; inhibition (Procathepsin L [5]): 0%; Activity (Trypanosoma cruzi [7]): Active
9 | C/C(COc1ccccc1)=N\N=C1\SC(c2ccccc2)C(=O)N1c1ccccc1 (racemic) | 11.1 µM | 15.6 µM | 43% | > 100 µg/mL | IC50 (Cruzipain): ND(Insoluble); inhibition (Procathepsin L [5]): 15%; solubility [10]: Insoluble
10 | C/C(COc1ccccc1)=N\Nc1nc(-c2ccc3ccccc3c2)cs1 | 36.4 µM | 83 µM | inactive | > 100 µg/mL | –
11 | C/C(COc1ccccc1)=N\Nc1nc(-c2ccc(C)cc2)cs1 | 49.7 µM | 67 µM | inactive | 100 µg/mL | –
12 | C/C(COc1ccccc1)=N\N=C1\SC(C)C(=O)N1C (racemic) | – | – | 0% | 25 µg/mL | –
13 | C/C(COc1ccccc1)=N\N=C1\SC(C(C)C)C(=O)N1C (racemic) | 10.7 µM | 14 µM | 81% | > 100 µg/mL | IC50 (Cruzipain; read-out: IC50): 8 µM; inhibition (Procathepsin L [5]): 0%; IC50 (Cathepsin S): > 100 µM; IC50 (Procathepsin L [8]): > 100 µM
14 | CCC1S/C(=N/N=C(\C)COc2ccccc2)N(c2ccc(OC)cc2)C1=O (racemic) | 9 µM | 6.8 µM | 71% | 100 µg/mL | IC50 (Cruzipain; read-out: IC50): 8.7 µM
15 | C/C(COc1ccccc1)=N\N=c1\scc(-c2ccccc2)n1-c1ccccc1 | 61.1 µM | 2.6 µM | inactive | > 100 µg/mL | –
16 | CCC1S/C(=N/N=C(\C)COc2ccccc2)N(C)C1=O (racemic) | – | – | 50% | > 100 µg/mL | IC50 (Cruzipain; read-out: IC50): 31.9 µM; inhibition (Procathepsin L [5]): 6%; IC50 (Cathepsin S): > 100 µM; IC50 (Procathepsin L [8]): > 100 µM
17 | C/C(COc1ccccc1)=N\N=C1\SCC(=O)N1c1ccccc1 | 18 µM | 25.8 µM | 66% | > 100 µg/mL | IC50 (Cruzipain; read-out: IC50): 10.2 µM; inhibition (Procathepsin L [5]): 0%; IC50 (Cathepsin S): > 100 µM; IC50 (Procathepsin L [8]): > 100 µM
18 | CCC1S/C(=N/N=C(\C)COc2ccccc2)NC1=O (racemic) | – | – | 5% | > 100 µg/mL | inhibition (Procathepsin L [5]): 5%
19 | C/C(COc1ccccc1)=N\Nc1nc(-c2ccc(Cl)c(Cl)c2Cl)cs1 | – | – | inactive | > 1 µg/mL | –
20 | C/C(COc1ccccc1)=N\Nc1nc(-c2ccncc2)cs1 | 3.9 µM | 4 µM | – | 100 µg/mL | inhibition (Trypanosoma cruzi [6]): inactive; Activity (Trypanosoma cruzi [7]): inactive; inhibition [11]: 13.3%
21 | C/C(COc1ccccc1)=N\Nc1nc(-c2cccs2)cs1 | 37.6 µM | 16.6 µM | – | 50 µg/mL | inhibition [11]: 30%
22 | C/C(COc1ccccc1)=N\N=C1\SC(c2ccccc2)C(=O)N1C (racemic) | 18 µM | 12 µM | 27% | > 100 µg/mL | IC50 (Cruzipain): ND(Insoluble); solubility [10]: Insoluble
23 | C/C(COc1ccccc1)=N\N=C1\SC(c2ccccc2)C(=S)N1c1ccccc1 (racemic) | 11.2 µM | 4.2 µM | 72% | 100 µg/mL | IC50 (Cruzipain; read-out: IC50): 7 µM; inhibition (Procathepsin L [5]): 89%; IC50 (Procathepsin L [8]): 10.8 µM; inhibition [9]: 79%
24 | CCC1S/C(=N/N=C(\C)COc2ccccc2)N(C2CCCCC2)C1=O (racemic) | – | – | 10% | > 100 µg/mL | –
25 | C/C(COc1ccccc1)=N\Nc1nc(-c2cccc([N+](=O)[O-])c2)cs1 | 3.8 µM | 4 µM | inactive | 100 µg/mL | –
26 | C/C(COc1ccccc1)=N\N=C1/NC(=O)C(c2ccccc2)S1 (racemic) | 18.7 µM | 34.8 µM | 63% | 25 µg/mL | solubility [10]: Insoluble; inhibition [11]: 63%

Further lines, with some results ahead:

Row | IC50 (Trypanosoma cruzi [1]) | IC50 (Trypanosoma cruzi [3]) | inhibition [4] | Structure (SMILES) | MNTC at 24 h [2] | other results
27 | – | – | 3% | C/C(COc1ccccc1)=N\N=C1/NC(=O)C(C)S1 (racemic) | > 100 µg/mL | inhibition (Procathepsin L [5]): 0%
28 | 5.8 µM | 11.1 µM | 66% | CCC1S/C(=N/N=C(\C)COc2ccccc2)N(c2ccccc2)C1=O (racemic) | 100 µg/mL | IC50 (Cruzipain; read-out: IC50): 9.5 µM; inhibition (Procathepsin L [5]): 4%; IC50 (Cathepsin S): > 100 µM; Activity (Trypanosoma cruzi [7]): Active; IC50 (Procathepsin L [8]): > 100 µM; inhibition [9]: 64%
29 | – | – | 0% | C/C(COc1ccccc1)=N\N=C1\SCC(=O)N1C | > 100 µg/mL | IC50 (Cruzipain): ND(Insoluble)
30 | 17 µM | 19 µM | 20% | C/C(COc1ccccc1)=N\Nc1nc(-c2ccc(Cl)c(Cl)c2)cs1 | 25 µg/mL | –
31 | 19.9 µM | 15 µM | 65% | CCC1S/C(=N/N=C(\C)COc2ccccc2)N(c2ccc(C)cc2)C1=O (racemic) | 100 µg/mL | IC50 (Cruzipain; read-out: IC50): 11.8 µM
32 | 17.8 µM | 14.9 µM | inactive | COc1ccc(-c2csc(N/N=C(\C)COc3ccccc3)n2)cc1 | 100 µg/mL | –
33 | 16.8 µM | 12.2 µM | 60.8% | C/C(COc1ccccc1)=N\N=C1/NC(=O)C(C(C)C)S1 (racemic) | > 100 µg/mL | IC50 (Cruzipain; read-out: IC50): 18.9 µM; inhibition (Procathepsin L [5]): 11%
34 | 12.3 µM | 20.5 µM | inactive | C/C(COc1ccccc1)=N\Nc1nc(-c2cccnc2)cs1 | 100 µg/mL | –
35 | – | 57.1 µM | 13% | C/C(COc1ccccc1)=N\Nc1nc(-c2ccc(Cl)cc2)cs1 | 100 µg/mL | –
36 | 34.8 µM | 11.8 µM | inactive | C/C(COc1ccccc1)=N\Nc1nc(-c2ccccn2)cs1 | 100 µg/mL | –
37 | 17 µM | 42.2 µM | 40% | C/C(COc1ccccc1)=N\Nc1nc(-c2ccc(Cl)cc2Cl)cs1 | < 1 µg/mL | –
38 | 17.7 µM | – | – | C/C(COc1ccccc1)=N\Nc1nc(-c2ccco2)cs1 | > 100 µg/mL | inhibition [11]: 4.7%
39 | 5.7 µM | 1.9 µM | inactive | C/C(COc1ccccc1)=N\Nc1nc(-c2ccc([N+](=O)[O-])cc2)cs1 | 100 µg/mL | Activity (Trypanosoma cruzi [7]): Active
